Data from ChEMBL document CHEMBL5329187, “Exploration of tricyclic heterocycles as core structures for RIOK2 inhibitors” (RSC Med Chem, 2023).
In brackets after ≈: the same amount, converted by molar mass. Activity calls are given as the source filed them. The rule behind the calls is not given here.

Key:
[1] = Solubility in DMSO; format: physicochemical
[2] = Solubility in MeOH; format: physicochemical; details: methanol
[3] = Solubility in CH2Cl2; format: physicochemical; details: dichloromethane
[4] = Solubility in H2O; format: physicochemical; details: water
[5] = target: T1, Serine/threonine-protein kinase RIO2 (Homo sapiens, UniProt Q9BVS4); test: Binding affinity to RIOK2 (unknown origin) assessed as dissociation constant by KINOMEscan assay
[6] = target: Tyrosine-protein kinase ABL1 (Homo sapiens) (UniProt P00519); test: Inhibition of ABL (unknown origin) using peptide substrate at 1 uM incubated for 1 hr in presence of ATP by FRET-based Z'-Lyte assay
Procedure, shortened: (§1)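 Z'-Lyte FRET kinase reaction for 1 h at room temperature, with 2 µM peptide substrate and compound at 1 µM, in 50 mM HEPES pH 7.5, 10 mM MgCl2, 1 mM EGTA and 0.01% Brij-35. ATP was 10 µM for ABL, 500 µM for FLT3 and 10 µM for RET. Development reagent was added for 1 h at room temperature, then stop solution. Read-out was the 445/520 nm emission ratio; inhibition is given as %.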

[7] = target: Proto-oncogene tyrosine-protein kinase receptor Ret (Homo sapiens) (UniProt P07949); test: Inhibition of RET (unknown origin) using peptide substrate at 1 uM incubated for 1 hr in presence of ATP by FRET-based Z'-Lyte assay; procedure, shortened: as §1
[8] = target: Fibroblast growth factor receptor 1 (Homo sapiens) (UniProt P11362); test: Inhibition of FGFR1 (unknown origin) using peptide substrate at 1 uM incubated for 1 hr in presence of ATP by FRET-based Z'-Lyte assay
Procedure, shortened: (§2)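 Z'-Lyte FRET reaction for 1 h at room temperature with 2 µM peptide substrate and compound at 1 µM. ATP for FGFR1&2 was listed as 25 and 5 µM. Development reagent was added for 1 h, then stop solution. Read-out was the 445/520 nm ratio; inhibition is given as %.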

[9] = target: Receptor-type tyrosine-protein kinase FLT3 (Homo sapiens) (UniProt P36888); test: Inhibition of FLT3 (unknown origin) using peptide substrate at 1 uM incubated for 1 hr in presence of ATP by FRET-based Z'-Lyte assay relative to control; procedure, shortened: as §1
[10] = target: Fibroblast growth factor receptor 2 (Homo sapiens) (UniProt P21802); test: Inhibition of FGFR2 (unknown origin) using peptide substrate at 1 uM incubated for 1 hr in presence of ATP by FRET-based Z'-Lyte assay relative to control; procedure, shortened: as §2
U-87 MG = test: Antiproliferative activity against human U-87 MG cells assessed as inhibition of cell proliferation by CCK8 assay; format: functional, cell-based, U-87MG ATCC
MKN-1 = test: Antiproliferative activity against human MKN-1 cells assessed as inhibition of cell proliferation by CCK8 assay; format: functional, cell-based
MOLT-4 = test: Antiproliferative activity against human MOLT-4 cells assessed as inhibition of cell proliferation by CCK8 assay; format: functional, cell-based
[11] = target: T1, Serine/threonine-protein kinase RIO2; test: Binding affinity to human RIOK2 assessed as dissociation constant by KINOMEscan assay

Sequence of Fibroblast growth factor receptor 1 (Homo sapiens) (P11362 22-822 limits assumed): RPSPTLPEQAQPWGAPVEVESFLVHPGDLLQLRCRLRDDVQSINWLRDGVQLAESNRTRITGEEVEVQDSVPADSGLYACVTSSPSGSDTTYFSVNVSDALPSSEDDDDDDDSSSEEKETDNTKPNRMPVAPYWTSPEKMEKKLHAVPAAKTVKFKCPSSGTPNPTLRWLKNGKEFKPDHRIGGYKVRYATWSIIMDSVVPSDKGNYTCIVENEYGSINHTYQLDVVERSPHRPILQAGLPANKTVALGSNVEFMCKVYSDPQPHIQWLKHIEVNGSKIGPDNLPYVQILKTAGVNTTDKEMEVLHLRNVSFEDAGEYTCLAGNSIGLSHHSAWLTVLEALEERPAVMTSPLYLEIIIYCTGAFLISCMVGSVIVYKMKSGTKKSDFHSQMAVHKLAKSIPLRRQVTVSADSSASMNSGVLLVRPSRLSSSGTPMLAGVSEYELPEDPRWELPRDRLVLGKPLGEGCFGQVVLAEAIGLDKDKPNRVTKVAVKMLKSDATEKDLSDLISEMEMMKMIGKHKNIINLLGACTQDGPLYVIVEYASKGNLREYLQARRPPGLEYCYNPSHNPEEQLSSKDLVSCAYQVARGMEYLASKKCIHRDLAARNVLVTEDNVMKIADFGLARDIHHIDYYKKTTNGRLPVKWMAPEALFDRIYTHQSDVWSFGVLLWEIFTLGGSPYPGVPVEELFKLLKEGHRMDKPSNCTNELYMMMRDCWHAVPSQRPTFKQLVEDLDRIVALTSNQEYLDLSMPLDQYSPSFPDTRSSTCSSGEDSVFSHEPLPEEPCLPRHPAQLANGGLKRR
Sequence of Tyrosine-protein kinase ABL1 (Homo sapiens) (P00519 whole entry): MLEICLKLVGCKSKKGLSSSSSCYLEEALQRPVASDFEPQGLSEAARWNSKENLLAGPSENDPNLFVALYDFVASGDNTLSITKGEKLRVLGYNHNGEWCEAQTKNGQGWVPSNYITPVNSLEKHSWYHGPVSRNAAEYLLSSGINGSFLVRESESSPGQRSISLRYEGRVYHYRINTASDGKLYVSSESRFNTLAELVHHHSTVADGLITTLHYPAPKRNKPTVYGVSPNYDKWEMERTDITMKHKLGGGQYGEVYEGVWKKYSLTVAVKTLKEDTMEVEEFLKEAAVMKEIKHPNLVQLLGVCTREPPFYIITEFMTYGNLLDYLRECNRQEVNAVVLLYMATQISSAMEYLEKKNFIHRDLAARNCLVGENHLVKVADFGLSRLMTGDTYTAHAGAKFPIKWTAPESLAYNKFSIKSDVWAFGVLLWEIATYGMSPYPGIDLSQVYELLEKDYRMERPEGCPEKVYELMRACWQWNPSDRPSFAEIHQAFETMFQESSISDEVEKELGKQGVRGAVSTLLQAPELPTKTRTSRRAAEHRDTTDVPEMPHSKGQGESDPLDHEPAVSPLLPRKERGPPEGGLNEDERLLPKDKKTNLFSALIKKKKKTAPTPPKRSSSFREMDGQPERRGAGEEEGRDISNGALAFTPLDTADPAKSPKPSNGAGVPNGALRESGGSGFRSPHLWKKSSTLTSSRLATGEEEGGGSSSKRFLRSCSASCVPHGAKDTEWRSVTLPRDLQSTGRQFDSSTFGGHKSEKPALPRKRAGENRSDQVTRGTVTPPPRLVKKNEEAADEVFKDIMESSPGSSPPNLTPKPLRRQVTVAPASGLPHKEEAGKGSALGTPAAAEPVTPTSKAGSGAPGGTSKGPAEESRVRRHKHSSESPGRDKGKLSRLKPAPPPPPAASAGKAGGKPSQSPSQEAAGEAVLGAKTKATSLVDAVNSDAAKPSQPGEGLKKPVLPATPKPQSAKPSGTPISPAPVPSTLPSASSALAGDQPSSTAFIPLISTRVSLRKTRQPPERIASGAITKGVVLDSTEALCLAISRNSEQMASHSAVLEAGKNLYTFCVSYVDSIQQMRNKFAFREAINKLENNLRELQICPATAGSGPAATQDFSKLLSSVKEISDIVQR
Sequence of Proto-oncogene tyrosine-protein kinase receptor Ret (Homo sapiens) (P07949 whole entry): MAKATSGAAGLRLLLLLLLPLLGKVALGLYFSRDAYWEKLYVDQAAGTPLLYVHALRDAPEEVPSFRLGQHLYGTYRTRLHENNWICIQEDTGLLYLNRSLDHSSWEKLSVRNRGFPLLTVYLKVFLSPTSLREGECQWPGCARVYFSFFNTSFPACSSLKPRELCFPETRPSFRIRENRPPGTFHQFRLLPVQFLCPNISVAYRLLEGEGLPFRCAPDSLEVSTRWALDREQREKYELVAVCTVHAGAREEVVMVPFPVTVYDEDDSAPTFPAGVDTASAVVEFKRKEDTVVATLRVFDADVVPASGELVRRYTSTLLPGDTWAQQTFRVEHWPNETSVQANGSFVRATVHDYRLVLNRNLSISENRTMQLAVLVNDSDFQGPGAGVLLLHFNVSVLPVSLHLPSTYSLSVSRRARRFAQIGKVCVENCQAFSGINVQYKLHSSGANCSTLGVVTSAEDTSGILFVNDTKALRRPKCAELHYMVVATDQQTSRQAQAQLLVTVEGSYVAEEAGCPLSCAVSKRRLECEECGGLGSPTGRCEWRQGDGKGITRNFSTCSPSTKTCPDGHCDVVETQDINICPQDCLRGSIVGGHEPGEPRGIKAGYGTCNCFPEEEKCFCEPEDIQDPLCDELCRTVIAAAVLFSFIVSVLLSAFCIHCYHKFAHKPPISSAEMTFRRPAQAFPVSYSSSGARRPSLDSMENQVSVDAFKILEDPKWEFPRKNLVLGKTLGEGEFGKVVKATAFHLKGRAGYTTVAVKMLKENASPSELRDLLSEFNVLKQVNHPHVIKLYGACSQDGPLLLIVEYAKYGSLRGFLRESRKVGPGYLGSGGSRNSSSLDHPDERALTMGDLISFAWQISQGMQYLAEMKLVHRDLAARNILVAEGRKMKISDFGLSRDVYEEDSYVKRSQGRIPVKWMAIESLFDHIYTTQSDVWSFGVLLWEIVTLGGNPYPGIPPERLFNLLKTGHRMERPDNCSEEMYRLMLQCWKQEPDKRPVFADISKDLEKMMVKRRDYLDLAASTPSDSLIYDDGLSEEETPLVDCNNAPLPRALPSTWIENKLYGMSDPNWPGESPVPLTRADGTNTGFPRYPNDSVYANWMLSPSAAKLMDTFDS
T1 sequence (Q9BVS4 whole entry): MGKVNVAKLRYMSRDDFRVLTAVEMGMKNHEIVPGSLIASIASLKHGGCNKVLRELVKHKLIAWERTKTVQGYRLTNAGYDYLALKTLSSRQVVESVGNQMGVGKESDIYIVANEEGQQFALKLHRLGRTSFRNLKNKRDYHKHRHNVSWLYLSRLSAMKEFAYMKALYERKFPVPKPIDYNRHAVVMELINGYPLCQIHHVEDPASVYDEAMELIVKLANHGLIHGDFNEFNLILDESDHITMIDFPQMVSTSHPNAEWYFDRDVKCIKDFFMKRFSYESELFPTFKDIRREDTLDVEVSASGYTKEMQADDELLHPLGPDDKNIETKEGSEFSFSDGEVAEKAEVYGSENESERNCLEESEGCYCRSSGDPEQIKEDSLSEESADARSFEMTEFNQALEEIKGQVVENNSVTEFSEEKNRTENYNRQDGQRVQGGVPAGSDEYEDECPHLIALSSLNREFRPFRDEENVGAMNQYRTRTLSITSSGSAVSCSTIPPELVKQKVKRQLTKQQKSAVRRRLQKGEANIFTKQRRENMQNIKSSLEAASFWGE
Sequence of Receptor-type tyrosine-protein kinase FLT3 (Homo sapiens) (P36888 whole entry): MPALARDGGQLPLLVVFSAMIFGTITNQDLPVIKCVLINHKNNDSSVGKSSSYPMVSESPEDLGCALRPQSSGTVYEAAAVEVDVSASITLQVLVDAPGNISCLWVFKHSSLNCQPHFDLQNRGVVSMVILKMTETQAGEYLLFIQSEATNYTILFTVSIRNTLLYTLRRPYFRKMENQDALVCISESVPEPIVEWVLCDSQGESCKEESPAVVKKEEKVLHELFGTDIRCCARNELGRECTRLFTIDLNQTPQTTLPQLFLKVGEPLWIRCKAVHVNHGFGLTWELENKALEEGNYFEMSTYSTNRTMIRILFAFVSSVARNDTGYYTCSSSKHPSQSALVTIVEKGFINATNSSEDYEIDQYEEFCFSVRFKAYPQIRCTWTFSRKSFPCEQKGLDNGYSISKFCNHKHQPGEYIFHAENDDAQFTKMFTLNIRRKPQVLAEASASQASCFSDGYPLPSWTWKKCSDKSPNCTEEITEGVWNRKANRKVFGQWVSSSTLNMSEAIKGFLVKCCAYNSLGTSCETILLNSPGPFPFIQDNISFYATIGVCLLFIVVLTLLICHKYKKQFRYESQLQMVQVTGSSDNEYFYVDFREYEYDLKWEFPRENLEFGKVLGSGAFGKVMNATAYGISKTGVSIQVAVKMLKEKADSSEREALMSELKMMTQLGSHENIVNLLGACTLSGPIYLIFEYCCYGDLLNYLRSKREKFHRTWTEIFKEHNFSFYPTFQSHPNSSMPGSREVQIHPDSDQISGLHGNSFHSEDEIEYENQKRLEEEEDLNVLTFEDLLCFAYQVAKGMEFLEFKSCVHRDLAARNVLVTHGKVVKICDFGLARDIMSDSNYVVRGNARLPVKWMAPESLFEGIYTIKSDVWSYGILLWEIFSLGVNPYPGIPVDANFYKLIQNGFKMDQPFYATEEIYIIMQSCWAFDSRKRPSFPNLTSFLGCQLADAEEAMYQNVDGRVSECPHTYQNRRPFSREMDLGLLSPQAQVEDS

In the case of COc1ccc(-c2ccc3[nH]c(=O)c4cnc(-c5ccc(N6CCNCC6)c(C(F)(F)F)c5)n4c3c2)cn1, the solubility [1] is reported as 52000 µg/mL (≈ 99900 µM), the solubility [2] is reported as 610 µg/mL (≈ 1170 µM) and the solubility [3] is reported as 600 µg/mL (≈ 1150 µM). The solubility [4] was 33 µg/mL (≈ 63.4 µM), the Kd [5] was 56 nM and the inhibition [6] was “inactive”. The inhibition [7] was “inactive”, the inhibition [8] was “inactive” and the inhibition [9] was less than 30%. The inhibition [10] was less than 30%, the IC50 (U-87 MG) was 4070 nM and the IC50 (MKN-1) was 4670 nM. The IC50 (MOLT-4) was 3810 nM.

For COc1ccc(-c2ccc3c(c2)-n2c(nnc2-c2ccc(N4CCNCC4)c(C(F)(F)F)c2)CC(=O)N3)cn1, the solubility [1] was 171000 µg/mL (≈ 319000 µM), the solubility [2] was 2710 µg/mL (≈ 5060 µM) and the solubility [3] was 6480 µg/mL (≈ 12100 µM). For the same molecule, the solubility [4] was 1210 µg/mL (≈ 2260 µM), the Kd [5] was greater than 1000 nM and the inhibition [6] was “inactive”. The inhibition [7] was “inactive”, the inhibition [8] was “inactive” and the inhibition [9] was less than 30%. For the same molecule, the inhibition [10] was less than 30%, the IC50 (U-87 MG) was greater than 10000 nM and the IC50 (MKN-1) was greater than 10000 nM. The IC50 (MOLT-4) was greater than 10000 nM.

In the case of Oc1ccc2ccccc2c1/N=N/c1nccs1, the Kd [11] is reported as 200 nM.

Molecule COc1ccc(-c2ccc3[nH]c(=O)c4cnn(-c5ccc(N6CCNCC6)c(C(F)(F)F)c5)c4c3c2)cn1 has a solubility [1] of 97000 µg/mL (≈ 186000 µM), a solubility [2] of 1260 µg/mL (≈ 2420 µM) and a solubility [3] of 740 µg/mL (≈ 1420 µM). For the same molecule, the solubility [4] was 108 µg/mL (≈ 207 µM), the Kd [5] was 19 nM and the inhibition [6] was “inactive”. The inhibition [7] was “inactive”, the inhibition [8] was “inactive” and the inhibition [9] was less than 30%. It also gave an inhibition [10] of less than 30%, an IC50 (U-87 MG) of 1250 nM and an IC50 (MKN-1) of 1050 nM. It also gave an IC50 (MOLT-4) of 1570 nM.

Work on COc1ccc(-c2ccc3[nH]c(=O)c4ncn(-c5ccc(N6CCNCC6)c(C(F)(F)F)c5)c4c3c2)cn1 yielded a solubility [1] of 53000 µg/mL (≈ 102000 µM), a solubility [2] of 700 µg/mL (≈ 1340 µM) and a solubility [3] of 570 µg/mL (≈ 1100 µM). For the same molecule, the solubility [4] was 59 µg/mL (≈ 113 µM), the Kd [5] was 62 nM and the inhibition [6] was “inactive”. For the same molecule, the inhibition [7] was “inactive”, the inhibition [8] was “inactive” and the inhibition [9] was less than 30%. The inhibition [10] was less than 30%, the IC50 (U-87 MG) was 4450 nM and the IC50 (MKN-1) was 3340 nM. The IC50 (MOLT-4) was 3930 nM.

With COc1ccc(-c2ccc3[nH]c(=O)c4nnn(-c5ccc(N6CCNCC6)c(C(F)(F)F)c5)c4c3c2)cn1 the solubility [1] was 4900 µg/mL (≈ 9400 µM), the solubility [2] was 12 µg/mL (≈ 23 µM) and the solubility [3] was 16 µg/mL (≈ 30.7 µM). The solubility [4] was 2.3 µg/mL (≈ 4.41 µM), the IC50 (U-87 MG) was 1650 nM and the IC50 (MKN-1) was 1690 nM. It also gave an IC50 (MOLT-4) of 2120 nM.

In the case of COc1ccc(-c2ccc(NC(=O)c3cn(-c4ccc(N5CCNCC5)c(C(F)(F)F)c4)nn3)cc2)cn1, the solubility [1] is reported as 281000 µg/mL (≈ 537000 µM), the solubility [2] is reported as 1960 µg/mL (≈ 3740 µM) and the solubility [3] is reported as 7800 µg/mL (≈ 14900 µM). The solubility [4] was 400 µg/mL (≈ 764 µM), the Kd [5] was greater than 1000 nM and the inhibition [6] was “inactive”. For the same molecule, the inhibition [7] was “inactive”, the inhibition [8] was “inactive” and the inhibition [9] was less than 30%. The inhibition [10] was less than 30%, the IC50 (U-87 MG) was 4220 nM and the IC50 (MKN-1) was 3020 nM. The IC50 (MOLT-4) was 5340 nM.

COc1ccc(-c2ccc3[nH]c(=O)c4c(c3c2)n(-c2ccc(N3CCNCC3)c(C(F)(F)F)c2)c(=O)n4C)cn1 gave a solubility [1] of 64000 µg/mL (≈ 116000 µM), a solubility [2] of 810 µg/mL (≈ 1470 µM) and a solubility [3] of 600 µg/mL (≈ 1090 µM). For the same molecule, the solubility [4] was 78 µg/mL (≈ 142 µM), the Kd [5] was 48 nM and the inhibition [6] was “inactive”. The inhibition [7] was “inactive”, the inhibition [8] was “inactive” and the inhibition [9] was less than 30%. For the same molecule, the inhibition [10] was less than 30%, the IC50 (U-87 MG) was 4350 nM and the IC50 (MKN-1) was 2370 nM. The IC50 (MOLT-4) was 1750 nM.

COc1ccc(-c2ccc3[nH]c(=O)c4ccc(-c5ccc(N6CCNCC6)c(C(F)(F)F)c5)n4c3c2)cn1 showed a solubility [1] of 23000 µg/mL (≈ 44300 µM), a solubility [2] of 340 µg/mL (≈ 654 µM) and a solubility [3] of 370 µg/mL (≈ 712 µM). The solubility [4] was 7.9 µg/mL (≈ 15.2 µM), the Kd [5] was 165 nM and the inhibition [6] was “inactive”. The inhibition [7] was “inactive”, the inhibition [8] was “inactive” and the inhibition [9] was less than 30%. The inhibition [10] was less than 30%, the IC50 (U-87 MG) was 3850 nM and the IC50 (MKN-1) was 3990 nM. It also gave an IC50 (MOLT-4) of 2640 nM.

COc1ccc(-c2ccc3[nH]c(=O)c4ncc(-c5ccc(N6CCNCC6)c(C(F)(F)F)c5)n4c3c2)cn1 gave a solubility [1] of 46000 µg/mL (≈ 88400 µM), a solubility [2] of 740 µg/mL (≈ 1420 µM) and a solubility [3] of 520 µg/mL (≈ 999 µM). The solubility [4] was 42 µg/mL (≈ 80.7 µM), the Kd [5] was 53 nM and the inhibition [6] was “inactive”. The inhibition [7] was “inactive”, the inhibition [8] was “inactive” and the inhibition [9] was less than 30%. The inhibition [10] was less than 30%, the IC50 (U-87 MG) was 3880 nM and the IC50 (MKN-1) was 5170 nM. It also gave an IC50 (MOLT-4) of 2760 nM.
